In series [1] the test system is PANC-1. Kind of series: Cytotoxicity against human PANC1 cells assessed as decrease in cell viability after 72 hrs by MTS assay. Particulars: PANC-1, 72 h. It is filed as functional, cell-based. Summed up: (§1)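 Cell proliferation assay using the MTS reagent. Compounds were tested as a dilution series, and EC50 values were derived from the concentration–response data.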
On the technique in general: Tetrazolium dyes change colour on reduction, which living cells bring about.

Series [2] concerns HCT-116. Description: Cytotoxicity against human HCT116 cells assessed as decrease in cell viability after 72 hrs by MTS assay. It counts as functional, cell-based. Particulars: HCT-116, 72 h. Summed up: as §1
In series [3] the test system is DU-145. Description: Cytotoxicity against human DU145 cells assessed as decrease in cell viability after 72 hrs by MTS assay. Particulars: DU-145, 72 h. It is filed as functional, cell-based. Summed up:
as §1

Series [4] relates to Daudi. Kind of series: Cytotoxicity against human Daudi cells assessed as decrease in cell viability after 72 hrs by MTS assay. It counts as functional, cell-based. Summed up:
as §1

In series [5] the test system is HeLa. Description: Cytotoxicity against human HeLa cells assessed as decrease in cell viability after 72 hrs by MTS assay. It is filed as functional, cell-based. Summed up: as §1
Series [6] deals with BXPC-3. Kind of series: Cytotoxicity against human BxPC3 cells assessed as decrease in cell viability after 72 hrs by MTS assay. Conditions: BXPC-3, 72 h. It counts as functional, cell-based. Summed up:
as §1

Series [7] deals with LoVo. Description: Cytotoxicity against human LoVo cells assessed as decrease in cell viability after 72 hrs by MTS assay. It counts as functional, cell-based. Summed up:
as §1

In series [8] the test system is Cardiac muscle cell. Description: Toxicity in human inducible pluripotent stem cell derived cardiomyocytes assessed as change in beating amplitude at 0.32 nM after 8 mins. It counts as cell-based. Particulars: 0.00032 µM. Summed up: (§2)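 Human iPSC-derived cardiomyocytes (Cor.4U) were grown to stable beating cultures and monitored by impedance in real time with 20 s recordings. Compounds were given as a dilution series from 0.32 nM to 5 μM, dosed twice 24 h apart, with monitoring over 48 h. Beating amplitude was taken from each negative peak to the following positive peak and reported as % change.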

Series [9] deals with Cardiac muscle cell. Description: Toxicity in human inducible pluripotent stem cell derived cardiomyocytes assessed as change in beating amplitude at 0.32 nM after 4 hrs. It is filed as cell-based. Particulars: 0.00032 µM. Summed up:
as §2

For series [10], the system named is Cardiac muscle cell. Description: Toxicity in human inducible pluripotent stem cell derived cardiomyocytes assessed as change in beating amplitude at 1.6 nM after 66 mins. It counts as cell-based. Particulars: 1.1 h, 0.0016 µM. Summed up: as §2
Series [11] relates to Cardiac muscle cell. Kind of series: Toxicity in human inducible pluripotent stem cell derived cardiomyocytes assessed as change in beating amplitude at 1.6 nM after 48 hrs. It is filed as cell-based. Conditions: 0.0016 µM. Summed up: as §2
The subject of series [12] is Cardiac muscle cell. Description: Toxicity in human inducible pluripotent stem cell derived cardiomyocytes assessed as change in beating amplitude at 8 nM after 24 hrs. It counts as cell-based. Conditions: 0.008 µM. Summed up:
as §2

In series [13] the test system is Cardiac muscle cell. Kind of series: Toxicity in human inducible pluripotent stem cell derived cardiomyocytes assessed as change in beating amplitude at 1.6 nM after 8 mins. It counts as cell-based. Conditions: 0.0016 µM. Summed up: as §2
Series [14] concerns Cardiac muscle cell. Description: Toxicity in human inducible pluripotent stem cell derived cardiomyocytes assessed as change in beating amplitude at 40 nM after 8 mins. It counts as cell-based. Conditions: 0.04 µM. Summed up: as §2

The results in this text go back to ChEMBL document CHEMBL4266027, “Cyanobufalins: Cardioactive Toxins from Cyanobacterial Blooms” (J Nat Prod, 2018).

For orientation: EC50 means the concentration giving half of the maximal effect.

In the case of `CC1(C)[C@@H](OC(N)=O)C=C[C@]2(C=O)[C@H]3CC[C@]4(C)[C@@H](c5ccc(=O)oc5)[C@@H](Cl)C[C@]4(O)C3=CC[C@@H]12`, the EC50 in [1] came out at 2.1 nM; in series [2] it was 6 nM; in [3], 5.2 nM; in series [4], 3.3 nM; in [5], 4.7 nM; in [6], 5.7 nM. In series [7], the EC50 amounted to 5.6 nM. Further, the Activity in [8] is on record as -2.7%; in [9], 19%; in series [10], 2.6%; in [11], -20%; in series [12] it was -59%; in series [13], -1.9%. Moreover, the Activity in [14] is 2.6%.
